How the values were obtained:
[1] = tested on: Cavia porcellus; assay: In vivo histamine induced lethality after 8 hours of iv administration in guinea pig; format: functional
[2] = tested on: Rattus norvegicus; assay: Inhibition of mydriatic activity in rat after 2 hr of oral administration.; format: functional
[3] = tested on: Rattus norvegicus; assay: Inhibition of histamine skin reaction in rat after 2 hr of oral administration.; format: functional
In short: (§1)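 Test compound or solvent given orally to rats 2 h before four intradermal injections into clipped back: two of 50 μL histamine dihydrochloride (1 mg/mL in saline), two of 50 μL serotonin (2 μg/mL in saline). Then iv 0.5 mL of 0.5% trypan blue. Bluing of skin reactions scored 30 min later.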

[4] = tested on: Rattus norvegicus; assay: Inhibition of serotonin skin reaction in rat after 2 hr of oral administration.; format: functional; in short: as §1
[5] = tested on: Cavia porcellus; assay: In vivo histamine induced lethality after 3 hours of iv administration in guinea pig; format: functional
[6] = tested on: Cavia porcellus; assay: In vivo histamine induced lethality after 24 hours of iv administration in guinea pig; format: functional
[7] = tested on: Rattus norvegicus; assay: In vivo antihistaminic activity using compound 48/80 induced lethality test in rat after 2 hr of oral administration; format: functional
In short: (§2)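 Protection was survival for 4 h after challenge. ED50 with confidence limits was calculated by Finney from five rats per dose and at least three doses of a geometric series (0.0025–40 mg/kg). Estimated ED50 used at least two rats per dose.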

[8] = tested on: Rattus norvegicus; assay: Inhibition of histamine skin reaction in rat after 2 hr of subcutaneous administration.; format: functional; conditions: sc
[9] = tested on: Rattus norvegicus; assay: In vivo antihistaminic activity using compound 48/80 induced lethality test after 1 hr of subcutaneous administration in rat; format: functional; conditions: sc; in short: as §2
[10] = tested on: Rattus norvegicus; assay: Inhibition of serotonin skin reaction in rat after 2 hr of oral administration; format: functional; in short: as §1
[11] = tested on: Cavia porcellus; assay: In vivo histamine induced lethality after 96 hours of iv administration in guinea pig; format: functional
[12] = tested on: Rattus norvegicus; assay: Inhibition of mydriatic activity in rat after 2 hr of intraperitoneal administration; format: functional; conditions: ip
[13] = tested on: Rattus norvegicus; assay: Inhibition of histamine skin reaction in rat after 2 hr of oral administration; format: functional; in short: as §1
[14] = tested on: Rattus norvegicus; assay: Inhibition of serotonin skin reaction in rat after 2 hr of subcutaneous administration.; format: functional; conditions: sc
[15] = tested on: Cavia porcellus; assay: In vivo histamine induced lethality after 48 hours of iv administration in guinea pig; format: functional
In short: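 Male albino guinea pigs (280–360 g) were dosed orally 3, 24, 48 or 96 h before an iv challenge with histamine dihydrochloride (1.25 mg/kg). Protection was survival at 1 h. Doses rose in 2-fold steps from 0.0025 mg/kg, with at least three doses and 4–6 animals per dose and time point. PD50 with confidence limits was computed by Finney.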

[16] = tested on: Rattus norvegicus; assay: In vivo antihistaminic activity using compound 48/80 induced lethality test in rat after 2 hr of oral administration.; format: functional; in short: as §2
[17] = tested on: Rattus norvegicus; assay: Inhibition of mydriatic activity in rat after 2 hr of intraperitoneal administration.; format: functional; conditions: ip
[18] = tested on: Rattus norvegicus; assay: In vivo antihistaminic activity using compound 48/80 induced lethality test in rat after 2 hr of oral administration; C represents estimated ED50 values used whenever possible for comparison of relative potencies; format: functional, organism-based
In short: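 Protection = survival 4 h after challenge. ED50 (dose giving 50% survival) calculated with confidence limits by Finney, five animals per dose, at least three doses from geometric series 0.0025–40.0 mg/kg. Estimated ED50 values based on at least two animals per dose.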

[19] = tested on: Rattus norvegicus; assay: Inhibition of mydriatic activity in rat after 2 hr of oral administration; format: functional
[20] = tested on: Rattus norvegicus; assay: In vivo antihistaminic activity using compound 48/80 induced lethality test in rat 2 hr after oral administration; format: functional; in short: as §2
[21] = tested on: Rattus norvegicus; assay: In vivo antihistaminic activity using compound 48/80 induced lethality test in rat after 2 hr( oral administration); format: functional; in short: as §2
[22] = tested on: Rattus norvegicus; assay: In vivo antihistaminic activity using compound 48/80 induced lethality test in rat after 2 hr of subcutaneous administration; format: functional; conditions: sc; in short: as §2

O=c1[nH]c2ccccc2n1CCCN1CCN(C(c2ccccc2)c2ccccc2)CC1 [OXATOMIDE]
ED50 [1]: 1.25 mg/kg
ED50 [2]: > 160 mg/kg
ED50 [3]: 9.36 mg/kg
ED50 [4]: 32.6 mg/kg
ED50 [5]: 0.2 mg/kg
ED50 [6]: > 5 mg/kg

COc1ccc(CCN2CCC(Nc3nc4ccccc4n3Cc3ccc(F)cc3)CC2)cc1 [ASTEMIZOLE]
ED50 [1]: 0.17 mg/kg
ED50 [2]: > 160 mg/kg
ED50 [7]: 0.11 mg/kg
ED50 [8]: 0.15 mg/kg
ED50 [9]: 0.11 mg/kg
ED50 [10]: 14.2 mg/kg
ED50 [11]: 0.19 mg/kg
ED50 [12]: > 40 mg/kg
ED50 [5]: 0.33 mg/kg
ED50 [13]: 0.13 mg/kg
ED50 [14]: > 2.5 mg/kg
ED50 [15]: 0.04 mg/kg
ED50 [6]: 0.07 mg/kg

Fc1ccc(Cn2c(NC3CCN(CCc4ccccc4)CC3)nc3ccc(F)cc32)cc1
ED50 [9]: 1.25 mg/kg
ED50 [16]: 0.63 mg/kg

Oc1ccc(CCN2CCC(Nc3nc4ccccc4n3Cc3ccc(F)cc3)CC2)cc1 [DESMETHEYLASTEMIZOLE]
ED50 [1]: 0.08 mg/kg
ED50 [7]: 0.1 mg/kg
ED50 [8]: 0.08 mg/kg
ED50 [9]: 0.16 mg/kg
ED50 [11]: 0.27 mg/kg
ED50 [5]: 0.19 mg/kg
ED50 [17]: > 40 mg/kg
ED50 [14]: ≥ 0.63 mg/kg
ED50 [15]: 0.12 mg/kg
ED50 [6]: 0.06 mg/kg

O=[N+]([O-])c1ccc(CCN2CCC(Nc3nc4ccccc4n3Cc3ccc(F)cc3)CC2)cc1
ED50 [9]: > 2.5 mg/kg
ED50 [18]: Estimated ED50 values used whenever possible

COc1ccc(CN(CCN(C)C)c2ccccn2)cc1 [PYRILAMINE]
ED50 [3]: > 40 mg/kg
ED50 [4]: > 40 mg/kg
ED50 [19]: 56.5 mg/kg
ED50 [20]: 56.6 mg/kg

CN1CCC(Nc2nc3ccccc3n2Cc2ccc(F)cc2)CC1
ED50 [7]: 2.5 mg/kg
ED50 [8]: 0.04 mg/kg
ED50 [9]: 0.16 mg/kg
ED50 [12]: > 40 mg/kg
ED50 [14]: ≥ 0.63 mg/kg

COc1ccc(S(=O)(=O)CCCN2CCC(Nc3nc4ccccc4n3Cc3ccc(F)cc3)CC2)cc1
ED50 [7]: 2.5 mg/kg
ED50 [9]: 0.31 mg/kg

Cc1cc(CCN2CCC(Nc3nc4ccccc4n3Cc3ccc(F)cc3)CC2)ccc1O.Cl
ED50 [7]: 0.16 mg/kg
ED50 [9]: 0.08 mg/kg

CN1CCC(=C2c3ccccc3C=Cc3ccccc32)CC1 [CYPROHEPTADINE]
ED50 [1]: 0.88 mg/kg
ED50 [2]: 9.36 mg/kg
ED50 [3]: 0.89 mg/kg
ED50 [4]: 2.35 mg/kg
ED50 [21]: 1.13 mg/kg
ED50 [5]: 0.08 mg/kg
ED50 [6]: > 2.5 mg/kg

O=C(Cc1ccccc1)Oc1ccc(CCN2CCC(Nc3nc4ccccc4n3Cc3ccc(F)cc3)CC2)cc1
ED50 [7]: 0.08 mg/kg
ED50 [9]: 0.31 mg/kg

OC(CN1CCC(Nc2nc3ccccc3n2Cc2ccc(F)cc2)CC1)c1ccccc1 (configuration not stated)
ED50 [7]: > 2.5 mg/kg
ED50 [9]: 0.63 mg/kg

Cl.O=C(COc1ccc(CCN2CCC(Nc3nc4ccccc4n3Cc3ccc(F)cc3)CC2)cc1)N1CCCCC1
ED50 [7]: 1.25 mg/kg
ED50 [9]: 1.25 mg/kg

CC(c1ccccc1)N1CCC(Nc2nc3ccccc3n2Cc2ccc(F)cc2)CC1 (configuration not stated)
ED50 [7]: 2.5 mg/kg
ED50 [9]: 0.31 mg/kg

Fc1ccc(Cn2c(NC3CCN(CCc4ccccc4)CC3)nc3cc(F)ccc32)cc1
ED50 [9]: 1.25 mg/kg
ED50 [16]: > 2.5 mg/kg

Fc1ccc(Cn2c(NC3CCN(CCc4ccncc4)CC3)nc3ccccc32)cc1
ED50 [7]: 1.25 mg/kg
ED50 [9]: 0.31 mg/kg

COC(=O)Oc1ccc(CCN2CCC(Nc3nc4ccccc4n3Cc3ccc(F)cc3)CC2)cc1
ED50 [7]: 0.16 mg/kg
ED50 [9]: 0.16 mg/kg

O=C(OCCN1CCC(Nc2nc3ccccc3n2Cc2ccc(F)cc2)CC1)N1CCOCC1
ED50 [7]: 2.5 mg/kg
ED50 [9]: 0.31 mg/kg

CNC(=O)Oc1ccc(CCN2CCC(Nc3nc4ccccc4n3Cc3ccc(F)cc3)CC2)cc1
ED50 [7]: 2.5 mg/kg
ED50 [9]: 1.25 mg/kg

Fc1ccc(Cn2c(NC3CCN(CCc4cccc5ccccc45)CC3)nc3ccccc32)cc1
ED50 [7]: 0.63 mg/kg
ED50 [9]: 1.25 mg/kg

CCNC(=O)COc1ccc(CCN2CCC(Nc3nc4ccccc4n3Cc3ccc(F)cc3)CC2)cc1
ED50 [7]: 2.5 mg/kg
ED50 [9]: 1.25 mg/kg

COc1cccc(OC)c1OCC(O)CN1CCC(Nc2nc3ccccc3n2Cc2ccc(F)cc2)CC1 (configuration not stated)
ED50 [7]: 1.25 mg/kg
ED50 [9]: 0.63 mg/kg

Cl.Fc1ccc(Cn2c(NC3CCN(CCc4ccccc4)CC3)nc3ccccc32)cc1
ED50 [7]: 0.63 mg/kg
ED50 [9]: 0.31 mg/kg

COc1ccc(C(=O)OCCN2CCC(Nc3nc4ccccc4n3Cc3ccc(F)cc3)CC2)cc1.Cl
ED50 [7]: 0.63 mg/kg
ED50 [9]: 0.31 mg/kg

COc1cc(CCN2CCC(Nc3nc4ccccc4n3Cc3ccc(F)cc3)CC2)cc(OC)c1OC.Cl
ED50 [7]: 0.63 mg/kg
ED50 [9]: 1.25 mg/kg

O=C(OCc1ccccc1)Oc1ccc(CCN2CCC(Nc3nc4ccccc4n3Cc3ccc(F)cc3)CC2)cc1
ED50 [7]: 0.16 mg/kg
ED50 [9]: 0.31 mg/kg

Br.OCCN1CCC(Nc2nc3ccccc3n2Cc2ccc(F)cc2)CC1
ED50 [1]: 0.07 mg/kg
ED50 [7]: 0.63 mg/kg
ED50 [8]: 0.08 mg/kg
ED50 [9]: 0.04 mg/kg
ED50 [11]: 2.15 mg/kg
ED50 [5]: 0.04 mg/kg
ED50 [17]: > 40 mg/kg
ED50 [14]: > 0.63 mg/kg
ED50 [15]: 0.3 mg/kg
ED50 [6]: 0.09 mg/kg

CC(CN1CCC(Nc2nc3ccccc3n2Cc2ccc(F)cc2)CC1)c1ccccc1 (configuration not stated)
ED50 [7]: 2.5 mg/kg
ED50 [9]: 0.63 mg/kg

Br.Br.Fc1ccc(Cn2c(NC3CCNCC3)nc3ccccc32)cc1
ED50 [7]: 1.02 mg/kg
ED50 [9]: 0.056 mg/kg

CN1CCC(=C2c3ccccc3CCc3cccnc32)CC1 [AZATADINE]
ED50 [1]: 0.06 mg/kg
ED50 [2]: 5.39 mg/kg
ED50 [22]: 0.049 mg/kg
ED50 [7]: 0.48 mg/kg
ED50 [10]: 18.8 mg/kg
ED50 [5]: 0.014 mg/kg
ED50 [13]: 0.77 mg/kg
ED50 [15]: > 2.5 mg/kg

— ChEMBL document CHEMBL1123124, “New antihistaminic N-heterocyclic 4-piperidinamines. 2. Synthesis and antihistaminic activity of 1-[(4-fluorophenyl)methyl]-N-(4-piperidinyl)-1H-benzimidazol-2-a mines” (1985)
